Shown are actives, neighbours in structure and some others; about 1.4% of the full set was active somewhere.
thrombin 1536: inhibitors of human thrombin; alpha-thrombin, Boc-VPR-AMC fluorogenic substrate cleavage; inhibition, % at 5 µM; actives 0.26% (n = 220,000);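 active means inhibition at or above 40%; inactive means inhibition below 40%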
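signal = AMC fluorescence, 355/460 nm | material = human alpha-thrombin enzyme | control set = enzyme without compound as high, wells lacking enzyme as low | times = reaction at room temperature | read-out basis = percent inhibition scaled between no-compound controls and no-enzyme blanks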
Calpain2 inh: inhibitors of pig calpain II; inhibition, % at 16 µM; actives 0.37% (n = 220,000); AID 1236; purified calpain II, fluorogenic peptide substrate, 30 min;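 active means inhibition above about 50%, limit read from the data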
FXIIa inh: inhibitors of human coagulation factor XIIa; inhibition, % at 5 µM; P00748; purified FXIIa, Boc-QGR-AMC fluorogenic substrate, 2 h; actives 0.3% (n = 220,000); in the data active means inhibition above about 40%
Target sequence (P00748 20-372 limits assumed): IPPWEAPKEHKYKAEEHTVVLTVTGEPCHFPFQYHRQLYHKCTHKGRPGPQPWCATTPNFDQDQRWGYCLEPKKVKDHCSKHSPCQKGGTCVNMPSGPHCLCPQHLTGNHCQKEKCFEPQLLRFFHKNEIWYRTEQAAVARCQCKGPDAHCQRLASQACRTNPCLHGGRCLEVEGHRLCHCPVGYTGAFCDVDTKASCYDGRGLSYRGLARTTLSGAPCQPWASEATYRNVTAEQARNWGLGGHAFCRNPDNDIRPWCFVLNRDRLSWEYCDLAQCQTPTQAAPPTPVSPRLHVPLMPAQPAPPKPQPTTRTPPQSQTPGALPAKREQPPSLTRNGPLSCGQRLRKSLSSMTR
Target sequence (P00748 373-615 limits assumed): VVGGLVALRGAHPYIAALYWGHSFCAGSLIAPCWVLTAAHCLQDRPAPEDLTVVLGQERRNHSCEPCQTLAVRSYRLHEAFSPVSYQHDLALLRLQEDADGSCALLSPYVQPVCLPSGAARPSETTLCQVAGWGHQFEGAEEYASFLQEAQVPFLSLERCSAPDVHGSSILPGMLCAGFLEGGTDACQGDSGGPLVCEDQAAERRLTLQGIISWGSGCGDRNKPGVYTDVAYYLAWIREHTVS
hK5 inh: kallikrein 5 (human) inhibition; recombinant hK5, fluorogenic AMC substrate cleavage; Q9Y337; actives 0.59% (n = 210,000); inhibition, % at 5 µM;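 active means inhibition of 40% or more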
Furin inhibitor: inhibitors of human furin; P09958; purified furin, fluorogenic substrate cleavage; inhibition, % at 20 µM or 30 µM; actives 0.061% (n = 220,000); in the data active means inhibition above about 25%
FXIa inh: inhibitors of human coagulation factor XIa; purified FXIa, Boc-Glu-Ala-Arg-AMC fluorogenic substrate; inhibition, % at 5 µM; actives 0.14% (n = 220,000); P03951;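 active means inhibition of at least 40%; inactive means inhibition below 40%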;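 further: fluorescence of freed AMC excited at 355 nm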
Each line names hits and unclear results; the compound was inactive in the other large screens.

Cc1cc(-c2n[nH]c(=S)n2/N=C/c2cc([N+](=O)[O-])ccc2Cl)n[nH]1	hK5 inh 47.0
Cc1nn(CC(=O)c2ccc(Cl)s2)c(C)c1[N+](=O)[O-]	FXIa inh 43
COc1ccc(C(=O)Nc2ccc(N3CCN(c4ccc(OC)cc4)CC3)c(C#N)c2)cc1	FXIa inh 46.8
COc1ccc(NS(=O)(=O)c2cc(OCC(N)=O)c(C)cc2Cl)cc1	none
Cc1nc(SCC(=O)NCc2ccco2)c2c(=O)n(C)c(=O)n(CC(C)C)c2n1	none (no result: FXIIa inh)
O=C(NCc1ccc(Cl)cc1)c1n[nH]c([N+](=O)[O-])c1Cl	none
CCOC(=O)CN(C)C(=O)CCc1nnc(-c2ccsc2)o1	none
CSc1nc(Oc2ccccc2)c2sccc2n1	Calpain2 inh 54.3
CCOC(=O)c1c(NC(=O)COc2ncnc3ccccc23)sc(C)c1CC	hK5 inh 69.0
Cc1ccc(NC(=S)NCCSc2ccc(Cl)cc2)cc1	none
COc1ccc(/C=C2\CCCC3C2=NN(C(=O)COC(=O)CNC(=O)c2ccccc2)C3c2ccc(OC)cc2)cc1 (stereo not given)	hK5 inh 47.0
COc1ccc(N2C(=S)N=C(Nc3ccccc3)C23CCCCC3)cc1	thrombin 1536 101.1
C/C(N)=C(/C#N)C(=O)COC(=O)CC12CC3CC(CC(C3)C1)C2	Calpain2 inh 65
Oc1ccc(-c2cccc(-c3ccc(O)cc3)n2)cc1	hK5 inh 46.7
Cc1c(/C(O)=C2/C(=O)C(=O)N(CCN3CCOCC3)C2c2cccs2)cnn1-c1ccccc1 (stereo not given)	FXIIa inh 105
COc1cc(S(=O)(=O)N2CCOCC2)ccc1NC(=O)COC(=O)COc1ccccc1	thrombin 1536 50
CCOC(=O)C1=C(CC)Nc2ccccc2N=C1NC(=O)CCN1C(=O)C2CCCCC2C1=O (stereo not given)	hK5 inh 54.1
COc1ccc(C(=O)Nc2ccc(NC(=O)c3cnccn3)cn2)cc1	none
Cc1cc(C(=O)N/N=C/c2c(C)nn(-c3ccccc3)c2C)n[nH]1	hK5 inh 89
Cc1ccc(C)c(NC(=O)CN(C)C(=O)CCN2C(=O)c3ccccc3C2=O)c1	FXIIa inh 46, hK5 inh 53
Cc1ccc(CNC(C)(C)CO)cc1	none
Cn1nnc(NC(=O)c2cccc([N+](=O)[O-])c2)n1	none
CCOc1ccc(Cl)cc1S(=O)(=O)N1CCN(c2ccc(F)cc2)CC1	Calpain2 inh 59.5
CCOC(=O)Nc1sc(C)nc1-c1ccccc1	hK5 inh 196
Cc1ccc(Cn2cc(/C=N/NC(=O)Cc3nnc(NC(=O)c4ccc(C)cc4)s3)c3ccccc32)cc1	FXIIa inh 40
CCOc1ccc(CCNC(=O)c2cc3ccccn3n2)cc1OCC	hK5 inh 60
COc1cc(NC(=O)CN(C)S(=O)(=O)c2ccc3c(c2)CCC(=O)N3)cc(OC)c1	hK5 inh 48.9
O=C(c1nc2nc(-c3ccccc3)cc(C(F)(F)F)n2n1)N1CCCCC1	hK5 inh 63.8
COC(=O)[C@]12C(=O)C(C)=C(O)[C@@]1(C)C(C)=CC1[C@@]34CC[C@@H](OC(C)=O)C(C)(C)C3C(C[C@]12C)OC4=O (stereo not given in full)	none
O=C1CC(C(=O)Nc2ccc(Cl)cc2)n2ncnc2N1 (stereo not given)	Calpain2 inh 74
O=C(/C=C/c1ccc(F)cc1)c1ccc(N2CCOCC2)cc1	none
CCN(CC)S(=O)(=O)c1cc(NS(=O)(=O)c2cccc(C(=O)O)c2)ccc1C	none
Cc1ccc(C)c2c(N)c3c(nc12)CCCCC3 (tested in a mixture with another compound)	none
c1nc(Nc2ccc(N3CCOCC3)cc2)c2ccsc2n1	none
COC(=O)CNC(=O)C(Cc1c[nH]c2ccccc12)NC(=O)Oc1ccccc1 (stereo not given)	none
O=C(NCc1cccc(Cl)c1)c1cccc(C(F)(F)F)c1	none
COc1ccc(COCC(O)CN2CCOCC2)cc1OC (stereo not given)	none
NS(=O)(=O)c1ccc(NC(=S)NCc2ccc(Cl)cc2)cc1	Calpain2 inh 56
COc1ccc(N2CCN(c3ccc(NC(=O)C4CCCCC4)cc3C#N)CC2)cc1	none
CCCCNC(=S)N/N=C/c1ccccc1F	Calpain2 inh 72
O=C(Nc1nnc(-c2ccccc2SCc2ccccc2F)s1)Nc1ccccc1F	Calpain2 inh 50.8
COC(Cn1c(C)c(C(C)=O)c(C(C)=O)c1C)OC	FXIIa inh 48.2
CN(C)c1ccc(P(=O)(OCc2ccccc2)C(O)c2ccncc2)cc1 (stereo not given)	none
CCc1cccc(CC)c1NC(=O)CN1C2CCCC1CC(NC(=O)Nc1cccc(OC)c1)C2 (stereo not given)	none
Cc1ccc(C2CC(=O)C(C=NCCN3CCN(C(=S)Nc4ccc(F)cc4)CC3)=C(O)C2)cc1 (stereo not given)	none
COc1cc(/C=C/C(=O)OCc2c(C)noc2C)ccc1OC(F)F	hK5 inh 54
COc1ccc(OC)c(NC(=O)C2CCCN(S(=O)(=O)c3cccc4cccnc34)C2)c1 (stereo not given)	hK5 inh 56.5
O=C(NCCN=C1NS(=O)(=O)c2ccccc21)c1ccco1	hK5 inh 74
Oc1ccc2oc3c(c2c1C=NCc1ccncc1)CCCC3	none
COc1cc(/C=N/NC(=O)CSc2n[nH]c(=O)[nH]c2=O)cc(OC)c1O	none
Cc1ccc(C(=O)NC2CCCCNC2=O)cc1 (stereo not given)	none
Cc1nn(-c2ccc(F)cc2)c2sc(C(=O)N3CCCCCC3)cc12	Calpain2 inh 50.4
O=C1C=C(NCc2ccc(Cl)c(Cl)c2)CC1	none
O=C(CNC(=S)N(Cc1ccccc1)Cc1ccccc1F)NCc1ccc(Cl)cc1	none (no result: thrombin 1536)
O=C(Nc1ccccc1)N(c1ccccc1)C1C=CS(=O)(=O)C1 (stereo not given)	none
Cc1[nH]c(=O)[nH]c(=O)c1/C=N/NC(=O)[C@@H](N)CC(C)C	FXIIa inh 45
CC(/C=N/NC(=O)c1cc(-c2cccnc2)nc2c1c(C)nn2-c1ccccc1)=C\c1ccccc1	none
CCCCNCc1cc2ccccc2o1	none
COC(=O)C(C)NC(=O)C1CCCN1S(=O)(=O)c1cc(C)c(Cl)cc1C (stereo not given)	FXIIa inh 48.3, hK5 inh 48.9
COc1ccc(CCNC(=O)CSc2nnc(CNc3ccc(Cl)cc3)o2)cc1OC	none
O=C(O/N=C1\CCCCC1c1ccc([N+](=O)[O-])cc1[N+](=O)[O-])c1c(F)cccc1F (stereo not given)	Calpain2 inh 63
CC1=CC2=NC(=O)/C(=C\c3cccn3CCOc3cc(C)cc(C)c3)C(=N)N2O1	Calpain2 inh 87.9
COCCCn1c(=O)/c(=C\c2ccccc2OC(C)C)s/c1=C(/C#N)C(=O)Nc1ccc(C(=O)O)cc1	FXIIa inh 49
N#C/C(=C\C1CC=CCC1)c1nc2ccccc2[nH]1 (stereo not given)	none
O=C1CN(C(=O)COc2cccc(F)c2)c2ccccc2N1	none
